The text below walks through data of ChEMBL document CHEMBL1125770, “Synthesis and antitumor properties of activated cyclophosphamide analogues” (J Med Chem, 1991).

Data set [1] can be described thus: Half-life in 4:6 acetone/ 1.0 M HEPES buffer, pH 7.4, 37 degree celsius. It is filed as ADME. Summed up: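 Generation of 4 from the 4-hydroxy compounds followed by ³¹P NMR in 4:6 acetone/1.0 M HEPES, pH 7.4, 37 °C; half-time of phosphoramide mustard release recorded.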
Data set [2] relates to L1210. As to the kind of experiment: In vivo antitumor activity against intraperitoneal murine cyclophosphamide resistant L1210 Leukemia cells at 170 umol/kg. The class given is functional, Mus musculus. The gist of the method: (§1)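 NCI L1210 protocol. Tumor propagated in DBA/2 mice; tests done in B6D2F1 mice, six per group, given 10⁶ L1210 cells ip. One ip dose of drug suspended in 2% (carboxymethyl)cellulose (or vehicle alone) given 24 h later. Survival followed daily for 30 days. %T/C = 100 × treated/control survival time.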

For data set [3], the system named is L1210. The experiment in a line: In vivo antitumor activity against intraperitoneal murine cyclophosphamide resistant L1210 Leukemia cells at 510 umol/kg. The class given is functional, Mus musculus. The gist of the method: as §1
The test system of data set [4] is L1210. The experiment in a line: In vivo antitumor activity against intraperitoneal murine cyclophosphamide resistant L1210 Leukemia cells at 680 umol/kg. The class given is functional, Mus musculus. The gist of the method: as §1
Data set [5] deals with L1210. The experiment in a line: In vivo antitumor activity against intraperitoneal murine cyclophosphamide resistant L1210 Leukemia cells at 340 umol/kg. The class given is functional, Mus musculus. The gist of the method:
as §1

Data set [6] relates to L1210. The experiment in a line: In vivo antitumor activity against intraperitoneal murine wild type L1210 Leukemia cells at 170 umol/kg. It is filed as functional, Mus musculus. Summed up: as §1
The subject of data set [7] is L1210. As to the kind of experiment: In vivo antitumor activity against intraperitoneal murine wild type L1210 Leukemia cells at 510 umol/kg. The class given is functional, Mus musculus. Summed up:
as §1

In data set [8] the test system is L1210. As to the kind of experiment: In vivo antitumor activity against intraperitoneal murine wild type L1210 Leukemia cells at 680 umol/kg. It is filed as functional, Mus musculus. Summed up:
as §1

The test system of data set [9] is L1210. As to the kind of experiment: In vivo antitumor activity against intraperitoneal murine wild type L1210 Leukemia cells at 340 umol/kg. The class given is functional, Mus musculus. Summed up:
as §1

Data set [10] relates to L1210. As to the kind of experiment: In vitro antitumor activity against cyclophosphamide-resistant L1210/CP cells. The class given is functional, Mus musculus. The gist of the method:
(§2)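 Clonogenic assay on L1210 and P388 leukemia cells, wild-type (/O) and cyclophosphamide-resistant (/CP) lines, with 1-h drug exposure. LC99 is the concentration that cuts colony formation to 1% of control. It comes from linear regression of log survival vs concentration, at least three determinations.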

Data set [11] concerns L1210. As to the kind of experiment: In vitro antitumor activity against wild-type L1210/0 cells. It is filed as functional, Mus musculus. Summed up: as §2
The subject of data set [12] is L1210. The experiment in a line: Resistance factor for LC99 of resistant (L1210/CP) to that of LC99 for wild type (L1210/0). The class given is functional, Mus musculus. The gist of the method:
(§3)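 Resistance factor is LC99 in the cyclophosphamide-resistant line divided by LC99 in the matching wild-type line. Each LC99 comes from a clonogenic assay with 1-h drug exposure, by linear regression of log survival vs concentration, at least three determinations.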

The subject of data set [13] is P388. The experiment in a line: In vitro antitumor activity against cyclophosphamide-resistant P388/CP cells. The class given is functional, Mus musculus. Summed up: as §2
Data set [14] deals with P388. The experiment in a line: In vitro antitumor activity against wild-type P388/0 cells. The class given is functional, Mus musculus. Summed up:
as §2

Data set [15] concerns P388. The experiment in a line: Resistance factor for LC99 of resistant (P388/CP) to that of LC99 for wild type (P388/0). It is filed as functional, Mus musculus. The gist of the method:
as §3

In general, half-life refers to the time in which the quantity being followed falls by half. A high value points to slow decline. The term T/C denotes the ratio of treated to control.

Bounds are passed on as bounds.

Consider `O=[P@]1(N(CCCl)CCCl)N[C@H](OO)C[C@@H](c2ccncc2)O1`, for which, in data set [1], the half-life was found to be 1.83 h. In addition, the T/C in the data set on L1210 [2] was 119%; with L1210 [3], 138%; with L1210 [4] it was 150%; in the data set with L1210 [5], 131%; with L1210 [6], 130%; with L1210 [7] it was 160%. The T/C was determined as 190% in the data set with L1210 [8] and 150% with L1210 [9]. Moreover, the LC99 stood at 57 µM in the data set with L1210 [10], 53 µM in the data set with L1210 [11], 23 µM with P388 [13] and 44 µM in the data set with P388 [14]. The RF in the data set with L1210 [12] turned out to be 1.1; with P388 [15], 0.5.
The compound `O=[P@]1(N(CCCl)CCCl)N[C@H](OO)C[C@@H](c2ccccc2)O1` had a half-life in data set [1] of 2.17 h. Further, the results for the T/C in the data set with L1210 [6] and with L1210 [9] were 117% and 144%, respectively. Also, the LC99 was determined as 29 µM with L1210 [10], 9 µM in the data set on L1210 [11], 15 µM in the data set on P388 [13] and 6 µM in the data set with P388 [14]. Moreover, the RF with L1210 [12] amounted to 3.2; in the data set with P388 [15] it was 2.5.
Turning to `O=[P@]1(N(CCCl)CCCl)N[C@H](OO)C[C@@H](c2cccnc2)O1`, the half-life in [1] was found to be 1.75 h. Further, the LC99 with L1210 [10] amounted to 56 µM; in the data set on L1210 [11] it was 36 µM; in the data set with P388 [13], 34 µM; in the data set on P388 [14] it was 33 µM. In addition, the RF in the data set with L1210 [12] is 1.6; with P388 [15], 1.
For the compound `C[C@@H]1C[C@@H](OO)N[P@](=O)(N(CCCl)CCCl)O1`, the half-life in data set [1] was above 8.33 h. In the data set with L1210 [9], this compound gave a T/C of 138%. In addition, the LC99 was determined as 180 µM with L1210 [10], 39 µM with L1210 [11], 69 µM in the data set on P388 [13] and 26 µM with P388 [14]. For the same compound, the figures for the RF in the data set on L1210 [12] and in the data set with P388 [15] were 4.6 and 2.7, respectively.
Take `O=[P@]1(N(CCCl)CCCl)N[C@H](OO)C[C@@H](CCc2ccccc2)O1`: the half-life in data set [1] is above 8.33 h. In the data set with L1210 [9], this compound displayed a T/C of 106%. Further, the LC99 came to 9 µM in the data set with L1210 [10], 13 µM in the data set with L1210 [11], 5 µM in the data set with P388 [13] and 10 µM with P388 [14]. The RF in the data set on L1210 [12] is on record as 0.7; in the data set with P388 [15], 0.5.
With `O=[P@]1(N(CCCl)CCCl)N[C@H](OO)C[C@@H](c2ccc(F)cc2)O1`, the half-life in data set [1] stood at 3.42 h. Moreover, the results for the T/C with L1210 [7] and in the data set on L1210 [9] were 188% and 163%, respectively. The LC99 in the data set on L1210 [10] worked out at 8 µM; in the data set with L1210 [11], 7 µM; in the data set on P388 [13] it was 5 µM; with P388 [14], 6 µM. Also, the RF in the data set on L1210 [12] and in the data set on P388 [15] was 1.2 throughout.
For `O=[P@@]1(N(CCCl)CCCl)N[C@H](OO)C[C@@H](c2ccccc2)O1`, the half-life in data set [1] came out at 1.53 h. Also, the LC99 with L1210 [10] worked out at 26 µM; in the data set on L1210 [11] it was 20 µM; in the data set on P388 [13] it was 21 µM; with P388 [14], 16 µM. The RF in the data set on L1210 [12] and in the data set on P388 [15] was 1.3 each time.
Regarding `CC(C)[C@@H]1C[C@@H](OO)N[P@](=O)(N(CCCl)CCCl)O1`, in [1], the half-life was above 8.33 h. The figures for the LC99 in the data set on L1210 [10], in the data set with L1210 [11] and with P388 [14] were 86 µM, 110 µM and 61 µM, respectively. Also, the RF in the data set with L1210 [12] was found to be 1; with P388 [15], 0.7.
As for `Cc1ccc([C@@H]2C[C@@H](OO)N[P@](=O)(N(CCCl)CCCl)O2)cc1`, the half-life in data set [1] amounted to 4 h. Besides, the T/C was found to be 175% in the data set with L1210 [7], 175% in the data set on L1210 [8] and 150% in the data set on L1210 [9]. For the same compound, the LC99 turned out to be 6 µM in the data set on L1210 [10], 5 µM with L1210 [11], 3 µM in the data set with P388 [13] and 3 µM with P388 [14]. Also, the RF in the data set with L1210 [12] amounted to 1.2; in the data set on P388 [15] it was 1.
Turning to `O=[N+]([O-])c1ccc([C@@H]2C[C@@H](OO)N[P@](=O)(N(CCCl)CCCl)O2)cc1`, the half-life in data set [1] worked out at 3.17 h. The results for the T/C in the data set on L1210 [7], in the data set on L1210 [8] and with L1210 [9] were 185%, 205% and 163%, respectively. For the same compound, the LC99 worked out at 8 µM in the data set with L1210 [10], 8 µM in the data set on L1210 [11], 3 µM in the data set on P388 [13] and 7 µM in the data set on P388 [14]. Besides, the RF with L1210 [12] is 1; in the data set on P388 [15], 0.4.
For `O=P1(N(CCCl)CCCl)NCCCO1` (stereo not given) [CYCLOPHOSPHAMIDE ANHYDROUS], the T/C is recorded as 105% in the data set on L1210 [2]; 110% with L1210 [3]; 95% in the data set with L1210 [5]; 150% with L1210 [6]; 208% with L1210 [7].
On to `O=P1(N(CCCl)CCCl)NC(OO)CCO1` (stereo not given) [PERFOSFAMIDE], for which, in [1], the half-life is 0.25 h. Further, the T/C came to 115% in the data set with L1210 [2], 110% with L1210 [5], 140% in the data set on L1210 [6] and 171% in the data set on L1210 [9]. The LC99 in the data set on L1210 [10] stood at 140 µM; in the data set on L1210 [11], 8 µM; in the data set with P388 [13], 60 µM; with P388 [14] it was 6 µM. Besides, the RF in the data set on L1210 [12] worked out at 17; with P388 [15], 10.
